Test results as given in ChEMBL document CHEMBL3351470, “Synthesis and Structure-Activity Relationships of α-Amino-γ-lactone Ketolides: A Novel Class of Macrolide Antibiotics” (2014).
≈ marks a conversion by molar mass, not a printed value.

How the values were obtained:
Type in all cases: functional
Streptococcus pyogenes [1] = test: Antibacterial activity against efflux-resistant Streptococcus pyogenes by agar microdilution method
How it was run: (§1)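 Agar microdilution MIC following NCCLS standards; strains taken from the Pliva Research Institute culture collection. Panel grouped by phenotype: erythromycin-susceptible, inducibly MLS-resistant (iMLS), constitutively MLSB-resistant and efflux-resistant (M). Azithromycin, telithromycin and cethromycin tested alongside as references. MIC reported in μg/mL.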

Streptococcus pneumoniae [2] = test: Antibacterial activity against macrolide lincosamide- streptogramin B inducibly-resistant Streptococcus pneumoniae by agar microdilution method; how it was run: as §1
Streptococcus pneumoniae [3] = test: Antibacterial activity against erythromycin-susceptible Streptococcus pneumoniae by agar microdilution method
How it was run: (§2)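 Strains from an in-house culture collection (Pliva Research Institute). MIC determined by agar microdilution following NCCLS standards and reported in μg/mL. Erythromycin-susceptible strains are listed as Ery-S; the panel also includes inducibly resistant (iMLS), constitutively resistant (MLSB) and efflux-resistant (M) strains.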

Streptococcus pneumoniae [4] = test: Antibacterial activity against efflux-resistant Streptococcus pneumoniae by agar microdilution method; how it was run: as §1
Streptococcus pyogenes [5] = test: Antibacterial activity against macrolide lincosamide- streptogramin B inducibly-resistant Streptococcus pyogenes by agar microdilution method; how it was run: as §1
Staphylococcus aureus [6] = test: Antibacterial activity against macrolide lincosamide- streptogramin B-resistant Staphylococcus aureus by agar microdilution method; how it was run: as §1
Streptococcus pyogenes [7] = test: Antibacterial activity against erythromycin-susceptible Streptococcus pyogenes by agar microdilution method; how it was run: as §2
Staphylococcus aureus [8] = test: Antibacterial activity against macrolide lincosamide- streptogramin B inducibly-resistant Staphylococcus aureus by agar microdilution method; how it was run: as §1
Haemophilus influenzae = test: Antibacterial activity against Haemophilus influenzae by agar microdilution method; how it was run: as §2
Staphylococcus aureus [9] = test: Antibacterial activity against erythromycin-susceptible Staphylococcus aureus by agar microdilution method; how it was run: as §2

Compound	MIC (Streptococcus pyogenes [1]) [µg/mL]	MIC (Streptococcus pneumoniae [2]) [µg/mL]	MIC (Streptococcus pneumoniae [3]) [µg/mL]	MIC (Streptococcus pneumoniae [4]) [µg/mL]	MIC (Streptococcus pyogenes [5]) [µg/mL]	MIC (Staphylococcus aureus [6]) [µg/mL]	MIC (Streptococcus pyogenes [7]) [µg/mL]	MIC (Staphylococcus aureus [8]) [µg/mL]	MIC (Haemophilus influenzae) [µg/mL]	MIC (Staphylococcus aureus [9]) [µg/mL]
CC[C@H]1OC(=O)[C@H](C)C(=O)[C@H](C)[C@@H](O[C@@H]2O[C@H](C)C[C@H](N(C)C)[C@H]2O)[C@](C)(OC)C[C@@H](C)C(=O)[C@H](C)[C@H]2C(NC(=O)CCc3ccccn3)C(=O)O[C@@]21C (some centres undefined)	4 (≈ 5.26 µM)	2 (≈ 2.63 µM)	≤ 0.125	2 (≈ 2.63 µM)	32 (≈ 42.1 µM)	> 64	≤ 0.125	4 (≈ 5.26 µM)	16 (≈ 21.1 µM)	4 (≈ 5.26 µM)
CC[C@H]1OC(=O)[C@H](C)C(=O)[C@H](C)[C@@H](O[C@@H]2O[C@H](C)C[C@H](N(C)C)[C@H]2O)[C@](C)(OC)C[C@@H](C)C(=O)[C@H](C)[C@H]2C(NC(=O)CCc3ccc4ccccc4c3)C(=O)O[C@@]21C (some centres undefined)	8 (≈ 9.89 µM)	2 (≈ 2.47 µM)	≤ 0.125	2 (≈ 2.47 µM)	4 (≈ 4.94 µM)	> 64	≤ 0.125	1 (≈ 1.24 µM)	2 (≈ 2.47 µM)	1 (≈ 1.24 µM)
CC[C@H]1OC(=O)[C@H](C)C(=O)[C@H](C)[C@@H](O[C@@H]2O[C@H](C)C[C@H](N(C)C)[C@H]2O)[C@](C)(OC)C[C@@H](C)C(=O)[C@H](C)[C@H]2C(NC(=O)CCc3cnc4ccccc4c3)C(=O)O[C@@]21C (some centres undefined)	2 (≈ 2.47 µM)	1 (≈ 1.23 µM)	≤ 0.125	0.5 (≈ 0.617 µM)	1 (≈ 1.23 µM)	> 64	≤ 0.125	1 (≈ 1.23 µM)	4 (≈ 4.94 µM)	1 (≈ 1.23 µM)
CC[C@H]1OC(=O)[C@H](C)C(=O)[C@H](C)[C@@H](O[C@@H]2O[C@H](C)C[C@H](N(C)C)[C@H]2O)[C@](C)(OC)C[C@@H](C)C(=O)[C@H](C)[C@H]2C(NC(=O)CCc3cnc4c(OC)cccc4c3)C(=O)O[C@@]21C (some centres undefined)	0.25 (≈ 0.298 µM)	0.25 (≈ 0.298 µM)	≤ 0.125	0.25 (≈ 0.298 µM)	0.5 (≈ 0.595 µM)	> 64	≤ 0.125	1 (≈ 1.19 µM)	1 (≈ 1.19 µM)	0.5 (≈ 0.595 µM)
CC[C@H]1OC(=O)[C@H](C)C(=O)[C@H](C)[C@@H](O[C@@H]2O[C@H](C)C[C@H](N(C)C)[C@H]2O)[C@](C)(OC)C[C@@H](C)C(=O)[C@H](C)[C@H]2C(NC(=O)CCc3cnc4ccc(OC)cc4c3)C(=O)O[C@@]21C (some centres undefined)	0.5 (≈ 0.595 µM)	0.5 (≈ 0.595 µM)	≤ 0.125	0.5 (≈ 0.595 µM)	0.25 (≈ 0.298 µM)	> 64	≤ 0.125	1 (≈ 1.19 µM)	1 (≈ 1.19 µM)	2 (≈ 2.38 µM)
CC[C@H]1OC(=O)[C@H](C)C(=O)[C@H](C)[C@@H](O[C@@H]2O[C@H](C)C[C@H](N(C)C)[C@H]2O)[C@](C)(OC)C[C@@H](C)C(=O)[C@H](C)[C@H]2C(NC(=O)/C=C/CCc3cnc4ccccc4c3)C(=O)O[C@@]21C (some centres undefined)	4 (≈ 4.78 µM)	8 (≈ 9.57 µM)	≤ 0.125	1 (≈ 1.2 µM)	8 (≈ 9.57 µM)	> 64	≤ 0.125	2 (≈ 2.39 µM)	8 (≈ 9.57 µM)	2 (≈ 2.39 µM)
CC[C@H]1OC(=O)[C@H](C)C(=O)[C@H](C)[C@@H](O[C@@H]2O[C@H](C)C[C@H](N(C)C)[C@H]2O)[C@](C)(OC)C[C@@H](C)C(=O)[C@H](C)[C@H]2C(NC(=O)/C=C/CCc3cnc4c(OC)cccc4c3)C(=O)O[C@@]21C (some centres undefined)	2 (≈ 2.31 µM)	2 (≈ 2.31 µM)	≤ 0.125	2 (≈ 2.31 µM)	0.5 (≈ 0.577 µM)	> 64	≤ 0.125	1 (≈ 1.15 µM)	1 (≈ 1.15 µM)	1 (≈ 1.15 µM)
CC[C@H]1OC(=O)[C@H](C)C(=O)[C@H](C)[C@@H](O[C@@H]2O[C@H](C)C[C@H](N(C)C)[C@H]2O)[C@](C)(OC)C[C@@H](C)C(=O)[C@H](C)[C@H]2C(NC(=O)/C=C/CCc3cnc4ccc(OC)cc4c3)C(=O)O[C@@]21C (some centres undefined)	4 (≈ 4.62 µM)	8 (≈ 9.24 µM)	≤ 0.125	4 (≈ 4.62 µM)	0.25 (≈ 0.289 µM)	> 64	≤ 0.125	2 (≈ 2.31 µM)	1 (≈ 1.15 µM)	2 (≈ 2.31 µM)
CC[C@H]1OC(=O)[C@H](C)C(=O)[C@H](C)[C@@H](O[C@@H]2O[C@H](C)C[C@H](N(C)C)[C@H]2O)[C@](C)(OC)C[C@@H](C)C(=O)[C@H](C)[C@H]2C(NC(=O)CCCCc3cnc4ccccc4c3)C(=O)O[C@@]21C (some centres undefined)	16 (≈ 19.1 µM)	8 (≈ 9.55 µM)	≤ 0.125	4 (≈ 4.77 µM)	8 (≈ 9.55 µM)	> 64	≤ 0.125	2 (≈ 2.39 µM)	16 (≈ 19.1 µM)	1 (≈ 1.19 µM)
CC[C@H]1OC(=O)[C@H](C)C(=O)[C@H](C)[C@@H](O[C@@H]2O[C@H](C)C[C@H](N(C)C)[C@H]2O)[C@](C)(OC)C[C@@H](C)C(=O)[C@H](C)[C@H]2C(NC(=O)CCCCc3cnc4c(OC)cccc4c3)C(=O)O[C@@]21C (some centres undefined)	4 (≈ 4.61 µM)	2 (≈ 2.3 µM)	≤ 0.125	4 (≈ 4.61 µM)	4 (≈ 4.61 µM)	> 64	≤ 0.125	1 (≈ 1.15 µM)	16 (≈ 18.4 µM)	1 (≈ 1.15 µM)
CC[C@H]1OC(=O)[C@H](C)C(=O)[C@H](C)[C@@H](O[C@@H]2O[C@H](C)C[C@H](N(C)C)[C@H]2O)[C@](C)(OC)C[C@@H](C)C(=O)[C@H](C)[C@H]2C(NC(=O)CCCCc3cnc4ccc(OC)cc4c3)C(=O)O[C@@]21C (some centres undefined)	4 (≈ 4.61 µM)	4 (≈ 4.61 µM)	≤ 0.125	4 (≈ 4.61 µM)	2 (≈ 2.3 µM)	> 64	≤ 0.125	2 (≈ 2.3 µM)	8 (≈ 9.22 µM)	1 (≈ 1.15 µM)
CC[C@H]1OC(=O)[C@H](C)C(=O)[C@H](C)[C@@H](O[C@@H]2O[C@H](C)C[C@H](N(C)C)[C@H]2O)[C@](C)(OC)C[C@@H](C)C(=O)[C@H](C)[C@H]2C(NC(=O)CSc3cnc4ccccc4n3)C(=O)O[C@@]21C (some centres undefined)	0.25 (≈ 0.302 µM)	≤ 0.125	≤ 0.06	0.25 (≈ 0.302 µM)	0.25 (≈ 0.302 µM)	> 64	≤ 0.06	0.25 (≈ 0.302 µM)	0.5 (≈ 0.603 µM)	≤ 0.125
CC[C@H]1OC(=O)[C@H](C)C(=O)[C@H](C)[C@@H](O[C@@H]2O[C@H](C)C[C@H](N(C)C)[C@H]2O)[C@](C)(OC)C[C@@H](C)C(=O)[C@H](C)[C@H]2C(NC(=O)CNC(=O)CSc3cnc4ccccc4n3)C(=O)O[C@@]21C (some centres undefined)	0.5 (≈ 0.564 µM)	0.5 (≈ 0.564 µM)	0.25 (≈ 0.282 µM)	0.5 (≈ 0.564 µM)	1 (≈ 1.13 µM)	> 64	0.25 (≈ 0.282 µM)	0.25 (≈ 0.282 µM)	2 (≈ 2.26 µM)	≤ 0.125
CC[C@H]1OC(=O)[C@H](C)C(=O)[C@H](C)[C@@H](O[C@@H]2O[C@H](C)C[C@H](N(C)C)[C@H]2O)[C@](C)(OCC=Cc2cnc3ccccc3c2)C[C@@H](C)C(=O)[C@H](C)[C@H]2NC(=O)O[C@@]21C [CETHROMYCIN]	≤ 0.125	≤ 0.125	≤ 0.06		1 (≈ 1.31 µM)	> 64	≤ 0.06	0.25 (≈ 0.326 µM)	2 (≈ 2.61 µM)	≤ 0.125
